The source made the active and inactive calls.
Tests used:
N2a [1] = test: Cytotoxicity against mouse N2a cells assessed as reduction in cell viability incubated for 3 hrs by MTT assay; format: cell-based
Procedure, shortened: (§1)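 N2a, ScN2a, GT1 or ScGT1 cells seeded (2.5×10^4/mL MEM for N2a lines; 3×10^4/mL DMEM for GT1 lines), settled 1 day. Treated at 0.1, 1 and 10 µM for 5 days at 37 °C, 5% CO2. Read-outs: MTT (5 mg/mL, 3 h, DMSO/2-propanol solubilization, A590); CCK-8 (4 h, A450); calcein-AM (2.5 µM added, 30 min, 492/525 nm). Viability threshold 80%.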

N2a [2] = test: Cytotoxicity against mouse N2a cells assessed as reduction in cell viability incubated for 30 mins by Calcein assay; format: cell-based; conditions: 0.5 h; procedure, shortened: as §1
N2a [3] = test: Cytotoxicity against mouse N2a cells assessed as reduction in cell viability incubated for 4 hrs by CCK-8 assay; format: cell-based; procedure, shortened: as §1
ScN2a [4] = test: Anti-prion activity against RML prion protein in mouse N2a cells assessed as Scrapie prion protein level at 1 uM in presence of proteinase K by Western blotting analysis relative to control; format: cell-based
Procedure, shortened: (§2)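 ScN2a or ScGT1 cells chronically infected with RML or 22L prions (N2a in MEM/10% FBS; GT1 in DMEM/10% FBS) treated 4 days with compound (DMSO stock diluted in EtOH, then medium; final DMSO ≤0.1%). Immunoblot with anti-PrP Fab W226, ECL, densitometry, normalized to untreated control (100%).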

ScN2a [5] = test: Anti-prion activity against RML prion protein in mouse N2a cells assessed as Scrapie prion protein level at 1 uM in absence of proteinase K by Western blotting analysis relative to control; format: cell-based; procedure, shortened: as §2
ScN2a [6] = test: Anti-prion activity in mouse ScN2a cells at 1:1 Prp to compound concentration in presence of proteinase K by Western blotting analysis relative to control; format: functional
Procedure, shortened: (§3)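 Filtered through 3 kDa centrifugal membrane; filtrate (or compound alone, with or without filtration) given to ScN2a cells 4 days. PK-digested/undigested lysates immunoblotted with W226; three independent experiments, control normalized to 100%.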

ScGT1 [7] = test: Anti-prion activity against 22L prion protein in mouse ScGT1 cells assessed as Scrapie prion protein level at 4 uM in absence of proteinase K by Western blotting analysis relative to control; format: cell-based; procedure, shortened: as §2
ScN2a [8] = test: Anti-prion activity in mouse ScN2a cells at 2:1 Prp to compound concentration in absence of proteinase K by Western blotting analysis relative to control; format: functional; procedure, shortened: as §3
[9] = Anti-prion activity against RML prion protein in mouse ScN2a cells in presence of proteinase K by Western blotting analysis; format: cell-based
Procedure, shortened: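 ScN2a-RML cells treated 4 days with 8 concentrations from 0 to 4 µM. Lysates PK-digested (10 µg PK, 1 h, 37 °C) and ultracentrifuged. Pellets denatured in 8 M GdnHCl and coated on ELISA plates overnight at 4 °C. Detection with W226 (1.5 µg/mL), HRP secondary and TMB, A450. IC50 taken from the dose-response curve, with Western blot confirmation.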

N2a [10] = test: Anti-prion activity in mouse N2a cells assessed as effect on localization of cell membrane at 0.4 uM by immunofluorescence staining assay; format: functional, cell-based
Procedure, shortened: (§4)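 N2a cells on poly-lysine coverslips treated with 0.4 or 4 µM. Chilled on ice 15 min, live surface staining with W226 (1:200) 20 min on ice, then fixed in 4% PFA and blocked in 7% goat serum. Alexa488 anti-mouse secondary 1 h, DAPI counterstain, confocal imaging of surface PrPC.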

ScN2a [11] = test: Cytotoxicity against mouse ScN2a cells upto 10 uM; format: cell-based; procedure, shortened: as §1
ScN2a [12] = test: Anti-prion activity against RML prion protein in mouse ScN2a cells assessed as Scrapie prion protein level at 4 uM in absence of proteinase K by Western blotting analysis relative to control; format: cell-based; procedure, shortened: as §2
ScGT1 [13] = test: Anti-prion activity against RML prion protein in mouse ScGT1 cells assessed as Scrapie prion protein level at 4 uM in presence of proteinase K by Western blotting analysis relative to control; format: cell-based; procedure, shortened: as §2
ScN2a [14] = test: Anti-prion activity in mouse ScN2a cells at 1:2 Prp to compound concentration in presence of proteinase K by Western blotting analysis relative to control; format: functional; procedure, shortened: as §3
ScN2a [15] = test: Anti-prion activity in mouse ScN2a cells in absence of proteinase K by Western blotting analysis relative to control; format: functional; procedure, shortened: as §2
ScN2a [16] = test: Anti-prion activity in mouse ScN2a cells at 2:1 Prp to compound concentration in presence of proteinase K by Western blotting analysis relative to control; format: functional; procedure, shortened: as §3
ScN2a [17] = test: Anti-prion activity in mouse ScN2a cells at 1:5 Prp to compound concentration in absence of proteinase K by Western blotting analysis relative to control; format: functional; procedure, shortened: as §3
ScN2a [18] = test: Anti-prion activity in mouse ScN2a cells at 1:1 Prp to compound concentration in absence of proteinase K by Western blotting analysis relative to control; format: functional; procedure, shortened: as §3
ScN2a [19] = test: Anti-prion activity against 22L prion protein in mouse ScN2a cells assessed as Scrapie prion protein level at 4 uM in presence of proteinase K by Western blotting analysis relative to control; format: cell-based; procedure, shortened: as §2
ScN2a [20] = test: Anti-prion activity in mouse ScN2a cells at 1:2 Prp to compound concentration in absence of proteinase K by Western blotting analysis relative to control; format: functional; procedure, shortened: as §3
ScN2a [21] = test: Anti-prion activity in mouse ScN2a cells in presence of proteinase K by Western blotting analysis relative to control; format: functional; procedure, shortened: as §2
ScN2a [22] = test: Anti-prion activity in mouse ScN2a cells at 1N in absence of proteinase K by Western blotting analysis relative to control; format: functional; procedure, shortened: as §3
N2a [23] = test: Anti-prion activity in mouse N2a cells assessed as effect on localization of cell membrane at 4 uM by immunofluorescence staining assay; format: functional, cell-based; procedure, shortened: as §4
ScN2a [24] = test: Anti-prion activity in mouse ScN2a cells at 1N in presence of proteinase K by Western blotting analysis relative to control; format: functional; procedure, shortened: as §3
ScN2a [25] = test: Anti-prion activity against RML prion protein in mouse ScN2a cells assessed as Scrapie prion protein level at 4 uM in presence of proteinase K by Western blotting analysis relative to control; format: cell-based; procedure, shortened: as §2
ScGT1 [26] = test: Anti-prion activity against 22L prion protein in mouse ScGT1 cells assessed as Scrapie prion protein level at 4 uM in presence of proteinase K by Western blotting analysis relative to control; format: cell-based; procedure, shortened: as §2
ScN2a [27] = test: Anti-prion activity against 22L prion protein in mouse ScN2a cells assessed as Scrapie prion protein level at 4 uM in absence of proteinase K by Western blotting analysis relative to control; format: cell-based; procedure, shortened: as §2
ScGT1 [28] = test: Anti-prion activity against RML prion protein in mouse ScGT1 cells assessed as Scrapie prion protein level at 4 uM in absence of proteinase K by Western blotting analysis relative to control; format: cell-based; procedure, shortened: as §2
ScN2a [29] = test: Anti-prion activity in mouse ScN2a cells at 1:5 Prp to compound concentration in presence of proteinase K by Western blotting analysis relative to control; format: functional; procedure, shortened: as §3

## Cc1cc(/C=N/Nc2ccnc3cc(Cl)ccc23)c(C)cc1/C=N/Nc1ccnc2cc(Cl)ccc12
N2a [1]
  Activity: Non-Toxic
N2a [2]
  Activity: Non-Toxic
N2a [3]
  Activity: Non-Toxic
ScN2a [4]
  Activity: 70.9%
ScN2a [5]
  Activity: 63.8%

## C/C(=N\Nc1ccnc2cc(Cl)ccc12)c1ccc2c(c1)N(CCN1CCCCC1)c1ccccc1S2
ScN2a [4]
  Activity: 13.6%
ScN2a [5]
  Activity: 70.2%

## Cn1c(=O)c2cc(C(=O)Nc3ccc(Oc4ccccc4)cc3)sc2c2ccc(Cl)cc21
N2a [1]
  Activity: Non-Toxic
N2a [2]
  Activity: Non-Toxic
N2a [3]
  Activity: Non-Toxic
ScN2a [4]
  Activity: 94.4%
ScN2a [5]
  Activity: 92.5%

## C/C(=N\Nc1ccnc2cc(Cl)ccc12)c1ccc2c(c1)N(CCN(C)C)c1ccccc1S2
ScN2a [4]
  Activity: 8.6%
ScN2a [5]
  Activity: 60.2%

## C/C(=N\Nc1ccnc2cc(Cl)ccc12)c1ccc2c(c1)N(CCN1CCOCC1)c1ccccc1S2
ScN2a [4]
  Activity: 70.3%
ScN2a [5]
  Activity: 95.3%

## COC(=O)c1ccc(COc2ccc(/C=N/Nc3ccnc4cc(Cl)ccc34)cc2OC)cc1
N2a [1]
  Activity: Non-Toxic
N2a [2]
  Activity: Non-Toxic
N2a [3]
  Activity: Non-Toxic
ScN2a [4]
  Activity: 82.3%
ScN2a [5]
  Activity: 95.6%

## CCc1ccc(CNC(=O)CSc2c3c(nc4cc(Cl)ccc24)CCCC3)cc1
N2a [1]
  Activity: Non-Toxic
N2a [2]
  Activity: Non-Toxic
N2a [3]
  Activity: Non-Toxic
ScN2a [4]
  Activity: 77.1%
ScN2a [5]
  Activity: 83.5%

## O=C(Nc1ccc(Oc2ccccc2)cc1)c1cc2cc3ccc(Cl)cc3nc2o1
N2a [1]
  Activity: Non-Toxic
N2a [2]
  Activity: Non-Toxic
N2a [3]
  Activity: Non-Toxic
ScN2a [4]
  Activity: 109%
ScN2a [5]
  Activity: 92.6%

## CCOc1ccc(CNC(=O)CSc2c3c(nc4cc(Cl)ccc24)CCCC3)cc1
N2a [1]
  Activity: Non-Toxic
N2a [2]
  Activity: Non-Toxic
N2a [3]
  Activity: Non-Toxic
ScN2a [4]
  Activity: 102%
ScN2a [5]
  Activity: 110%

## Cn1c(CSc2ccnc3cc(Cl)ccc23)nnc1SCC(=O)N1CCN(c2ccccc2)CC1
N2a [1]
  Activity: Non-Toxic
N2a [2]
  Activity: Non-Toxic
N2a [3]
  Activity: Non-Toxic
ScN2a [4]
  Activity: 88%
ScN2a [5]
  Activity: 85.8%

## C/C(=N\Nc1ccnc2cc(Cl)ccc12)c1ccc2c(c1)Nc1ccccc1S2
ScN2a [6]
  Activity: 90.1%
ScGT1 [7]
  Activity: 39.2%
ScN2a [8]
  Activity: 114.4%
[9]
  IC50: 420 nM
N2a [10]
  Activity: inactive
N2a [1]
  Activity: Non-Toxic
ScN2a [11]
  Activity: Non-Toxic
ScN2a [12]
  Activity: 62.1%
N2a [2]
  Activity: Non-Toxic
ScGT1 [13]
  Activity: 12.3%
ScN2a [14]
  Activity: 65.7%
ScN2a [15]
  Activity: 48.8%
ScN2a [16]
  Activity: 108.2%
ScN2a [17]
  Activity: 41%
ScN2a [18]
  Activity: 117.6%
ScN2a [19]
  Activity: 5.1%
N2a [3]
  Activity: Non-Toxic
ScN2a [4]
  Activity: 35.6%
ScN2a [20]
  Activity: 98.4%
ScN2a [21]
  Activity: 25.2%
ScN2a [22]
  Activity: 51.7%
N2a [23]
  Activity: inactive
ScN2a [24]
  Activity: 22.6%
ScN2a [5]
  Activity: 55.7%
ScN2a [25]
  Activity: 9.4%
ScGT1 [26]
  Activity: 11%
ScN2a [27]
  Activity: 48.7%
ScGT1 [28]
  Activity: 42%
ScN2a [29]
  Activity: 13.6%

## C/C(=N\Nc1ccnc2cc(Cl)ccc12)c1ccc2c(c1)N(CCN1CCN(C)CC1)c1ccccc1S2
ScN2a [4]
  Activity: 4.4%
ScN2a [5]
  Activity: 55.9%

## C/C(=N\Nc1ccnc2cc(Cl)ccc12)c1ccc2c(c1)N(CCCN(C)C)c1ccccc1S2
ScN2a [4]
  Activity: 11.9%
ScN2a [5]
  Activity: 68.7%

## Cn1c(=O)c2cc(C(=O)N3CCC(Cc4ccccc4)CC3)sc2c2ccc(Cl)cc21
N2a [1]
  Activity: Non-Toxic
N2a [2]
  Activity: Non-Toxic
N2a [3]
  Activity: Non-Toxic
ScN2a [4]
  Activity: 82.4%
ScN2a [5]
  Activity: 99.6%

## COc1ccc2nc(NC(=O)c3cc4c(=O)n(C)c5cc(Cl)ccc5c4s3)sc2c1
N2a [1]
  Activity: Non-Toxic
N2a [2]
  Activity: Non-Toxic
N2a [3]
  Activity: Non-Toxic
ScN2a [4]
  Activity: 85.4%
ScN2a [5]
  Activity: 69.1%
